According to PMC3149718 (Molecular and cellular biochemistry, 2011):
Substitutions are numbered along the chain they refer to.

Assays:
[1] = biological target: T1, 89-residue L-CPTI C-terminal peptide, W391A mutant (Rattus norvegicus, UniProt P32198, W391A); test: Direct binding of fluorescent cis-parinaroyl-CoA
T1 sequence (P32198 381-469 W391A): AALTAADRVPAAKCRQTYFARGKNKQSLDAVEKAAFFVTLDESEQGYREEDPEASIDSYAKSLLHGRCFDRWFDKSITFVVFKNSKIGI

[2] = biological target: T2, 89-residue L-CPTI C-terminal peptide, W452A mutant (Rattus norvegicus, UniProt P32198, W452A); test: Direct binding of fluorescent cis-parinaroyl-CoA
T2 sequence (P32198 381-469 W452A): T1 sequence (P32198 381-469 W391A) with A11W, W72A

[3] = biological target: T3, 89-residue L-CPTI C-terminal peptide, wild-type (WT) (Rattus norvegicus, UniProt P32198); test: FRET from CPTI aromatic amino acids to bound cis-parinaroyl-CoA; format: binding
T3 sequence (P32198 381-469): T1 sequence (P32198 381-469 W391A) with A11W
Summary of the method: (§1)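 Peptide (0.1 µM in PBS, pH 7.4) was titrated with cis-parinaroyl-CoA at 24°C (0–1000 nM in methods; 0–250 nM in legend), with excitation at 280 nm and a 300–450 nm scan. Spectra were background-corrected and each averaged from 5 replicates. […] Distance was obtained by the Förster equation. Values are mean ± SE, n=5.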

[4] = biological target: T1, 89-residue L-CPTI C-terminal peptide, W391A mutant; test: as above; format: binding
Summary of the method: as §1

[5] = biological target: T2, 89-residue L-CPTI C-terminal peptide, W452A mutant; test: as above; format: binding
Summary of the method: as §1

[6] = biological target: T3, 89-residue L-CPTI C-terminal peptide, wild-type (WT); test: Displacement of bound cis-parinaroyl-CoA by palmitoyl-CoA; format: binding; conditions: palmitoyl-CoA 0–150nM
Summary of the method: (§2)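 Purified 89-residue peptide (0.1 µM in PBS, pH 7.4) was preincubated with 50 nM cis-parinaroyl-CoA for 5 min at 24°C. It was then titrated with palmitoyl-CoA (0–150 nM stated for WT). Excitation was 310 nm and emission was read at 426 nm. Displacement was taken from the fall in fluorescence and plotted as percent change, and Ki was then calculated.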

[7] = biological target: T1, 89-residue L-CPTI C-terminal peptide, W391A mutant; test: as above; format: binding; conditions: mutant peptides (W391A), range given for both mutants
Summary of the method: as §2

[8] = biological target: T2, 89-residue L-CPTI C-terminal peptide, W452A mutant; test: as above; format: binding; conditions: mutant peptides (W452A), range given for both mutants
Summary of the method: as §2

[9] = biological target: T1, 89-residue L-CPTI C-terminal peptide, W391A mutant; test: Quenching of intrinsic aromatic amino acid fluorescence by palmitoyl-CoA; format: binding; conditions: read-out: Quenching Kd, quenching of aromatic amino acid fluorescence of 0.1 µM W391A peptide
[10] = biological target: T2, 89-residue L-CPTI C-terminal peptide, W452A mutant; test: as above; format: binding; conditions: read-out: Quenching Kd, quenching of aromatic amino acid fluorescence of 0.1 µM W452A peptide

SMILES: CC/C=C/C=C\C=C/C=C/CCCCCCCC(=O)SCCNC(=O)CCNC(=O)[C@H](O)C(C)(C)COP(=O)(O)OP(=O)(O)OC[C@H]1O[C@@H](n2cnc3c(N)ncnc32)[C@H](O)[C@@H]1OP(=O)(O)O (relative stereo) [cis-parinaroyl-CoA]
- binding affinity weaker than WT ([1]; mutant (W391A) versus WT, range given for both mutants): 5–7 fold
- Kd ([1]; read-out: Cpn-CoA Kd, W391A peptide 0.1 µM, PBS pH 7.4, 24°C, direct fluorescence): 52 ± 8 nM
- binding affinity weaker than WT ([2]; mutant (W452A) versus WT, range given for both mutants): 5–7 fold
- Kd ([2]; read-out: Cpn-CoA Kd, W452A peptide 0.1 µM, PBS pH 7.4, 24°C, direct fluorescence): 67 ± 10 nM
- intermolecular distance determined from the increased acceptor fluorescence ([3]; CPTI WT, acceptor (cis-parinaroyl-CoA) fluorescence): 38±1 Å
- Donor Emission R (intermolecular distance) ([3]; from donor (CPTI WT) quenching, Förster equation): 28 ± 1 Å
- Kd ([3]; read-out: Donor Emission Kd, from decrease in donor (CPTI WT) fluorescence): 35 ± 10 nM
- Donor Emission R (intermolecular distance) ([4]; from donor (W391A) quenching): 23.9 ± 0.6 Å
- Kd ([4]; read-out: Donor Emission Kd, from decrease in donor (W391A) fluorescence): 88 ± 9 nM
- Donor Emission R (intermolecular distance) ([5]; from donor (W452A) quenching): 24.3 ± 0.6 Å
- Kd ([5]; read-out: Donor Emission Kd, from decrease in donor (W452A) fluorescence): 51 ± 5 nM

SMILES: CCCCCCCCCCCCCCCC(=O)SCCNC(=O)CCNC(=O)[C@H](O)C(C)(C)COP(=O)(O)OP(=O)(O)OC[C@H]1O[C@@H](n2cnc3c(N)ncnc32)[C@H](O)[C@@H]1OP(=O)(O)O [palmitoyl-CoA]
- displacement of cis-parinaroyl-CoA [6]: approximately 70%
- cis-parinaroyl-CoA displacement [7]: 50–60%
- cis-parinaroyl-CoA displacement [8]: 50–60%
- Kd [9]: 9 ± 1 nM
- Kd [10]: 16 ± 2 nM
